Experimental data reported in ChEMBL document CHEMBL4190246, “Phytochemical Studies on Two Australian Anigozanthos Plant Species” (J Nat Prod, 2017).
Calls of active or inactive are those of the source. The calls are words filed in the database; no cut-off is given here.

What was measured:
Format in all cases: functional, organism-based
Staphylococcus aureus = assay: Antimicrobial activity against methicillin-resistant Staphylococcus aureus ATCC 43300 at 32 ug/ml after 18 hrs
Procedure, shortened: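 Single-concentration screen (COADD): samples dissolved in DMSO at 10 mg/mL stock, plated in duplicate; overnight culture in cation-adjusted Mueller Hinton broth at 37 °C added to 5 × 10^5 CFU/mL, final 32 μg/mL. Incubated 37 °C. Read-out absorbance 600 nm; percent growth inhibition versus media-only and untreated-cell controls on the same plate; significance by Z-score from sample wells.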

Escherichia coli = assay: Antimicrobial activity against Escherichia coli ATCC 25922 at 32 ug/ml after 18 hrs
Procedure, shortened: (§1)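 Single-concentration screen: samples from 10 mg/mL DMSO stocks, duplicate wells; overnight culture in cation-adjusted Mueller Hinton broth at 37 °C, added to 5 × 10^5 CFU/mL, final compound 32 μg/mL; 37 °C, 18 h. Growth read as absorbance at 600 nm; percent inhibition against media-only and untreated-cell controls on the same plate, significance by Z-score.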

Klebsiella pneumoniae = assay: Antimicrobial activity against Klebsiella pneumoniae ATCC 700603 at 32 ug/ml after 18 hrs; procedure, shortened: as §1
Pseudomonas aeruginosa = assay: Antimicrobial activity against Pseudomonas aeruginosa ATCC 27853 at 32 ug/ml after 18 hrs; procedure, shortened: as §1
Acinetobacter baumannii [1] = assay: Antimicrobial activity against Acinetobacter baumannii ATCC 19606 at 32 ug/ml after 18 hrs; settings: ATCC 19606 = CIP 70.34 = JCM 6841; procedure, shortened: as §1
Candida albicans = assay: Antimicrobial activity against Candida albicans ATCC 90028 at 32 ug/ml after 24 hrs by resazurin dye based assay
Procedure, shortened: (§2)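 Fungi grown 3 days on yeast extract–peptone dextrose agar at 30 °C, then diluted in yeast nitrogen base broth to 2.5 × 10^5 CFU/mL. Samples from 10 mg/mL DMSO stocks, duplicate wells, final 32 μg/mL; 35 °C, 24 h. Resazurin added (0.001% final), 2 h more at 35 °C, absorbance at 530 nm. Percent inhibition against on-plate controls; Z-scores.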

Cryptococcus neoformans = assay: Antimicrobial activity against Cryptococcus neoformans ATCC 208821 at 32 ug/ml after 24 hrs by resazurin dye based assay; procedure, shortened: as §2
Acinetobacter baumannii [2] = assay: Antimicrobial activity against Acinetobacter baumannii ATCC 19606 at 53.9 uM after 18 hrs; settings: ATCC 19606 = CIP 70.34 = JCM 6841; procedure, shortened: as §1
Acinetobacter baumannii [3] = assay: Antimicrobial activity against Acinetobacter baumannii ATCC 19606 at 52.4 uM after 18 hrs; settings: ATCC 19606 = CIP 70.34 = JCM 6841; procedure, shortened: as §1
Acinetobacter baumannii [4] = assay: Antimicrobial activity against Acinetobacter baumannii ATCC 19606 at 94.9 uM after 18 hrs; settings: ATCC 19606 = CIP 70.34 = JCM 6841; procedure, shortened: as §1

| Compound | Activity (Staphylococcus aureus) | Activity (Escherichia coli) | Activity (Klebsiella pneumoniae) | Activity (Pseudomonas aeruginosa) | Activity (Acinetobacter baumannii [1]) | Activity (Candida albicans) | Activity (Cryptococcus neoformans) | Activity (Acinetobacter baumannii [2]) | Activity (Acinetobacter baumannii [3]) | Activity (Acinetobacter baumannii [4]) |
| --- | --- | --- | --- | --- | --- | --- | --- | --- | --- | --- |
| O=c1c(O[C@@H]2O[C@H](CO)[C@@H](O)[C@H](O)[C@H]2O)c(-c2ccc(O)c(O)c2)oc2cc(O)cc(O)c12 | inactive | inactive | inactive | inactive | inactive | inactive | inactive | – | – | – |
| O=c1cc(-c2ccc(O)c(O)c2)oc2cc(O[C@@H]3O[C@H](CO)[C@@H](O)[C@H](O)[C@H]3O)cc(O)c12 | inactive | inactive | inactive | inactive | inactive | inactive | inactive | – | – | – |
| O=c1c(O)c(-c2ccc(O)cc2)oc2cc(O)cc(O)c12 | inactive | inactive | inactive | inactive | inactive | inactive | inactive | – | – | – |
| O=C(/C=C/c1ccc(O)cc1)O[C@H]1[C@H](O)[C@@H](O)[C@H](Oc2cc(O)c(O)c(C(=O)/C=C/c3ccc(O)cc3)c2)O[C@@H]1CO | inactive | inactive | inactive | inactive | inactive | inactive | inactive | – | – | – |
| O=C(/C=C/c1ccc(O)cc1)OC[C@H]1O[C@@H](Oc2c(-c3ccc(O)c(O)c3)oc3cc(O)cc(O)c3c2=O)[C@H](O)[C@@H](O)[C@@H]1O | inactive | inactive | inactive | inactive | inactive | inactive | inactive | – | – | – |
| O=C(/C=C/c1ccc(O)cc1)OC[C@H]1O[C@@H](Oc2cc3c(O)cc(O)cc3[o+]c2-c2ccc(O)c(O)c2)[C@H](O)[C@@H](O)[C@@H]1O | inactive | inactive | inactive | inactive | inactive | inactive | inactive | – | – | – |
| C[C@@H]1O[C@@H](OC[C@H]2O[C@@H](Oc3c(-c4ccc(O)cc4)oc4cc(O)cc(O)c4c3=O)[C@H](O)[C@@H](O)[C@@H]2O)[C@H](O)[C@H](O)[C@H]1O | inactive | inactive | inactive | inactive | – | inactive | inactive | Active | – | – |
| C[C@@H]1O[C@@H](OC[C@H]2O[C@@H](Oc3c(-c4ccc(O)c(O)c4)oc4cc(O)cc(O)c4c3=O)[C@H](O)[C@@H](O)[C@@H]2O)[C@H](O)[C@H](O)[C@H]1O | inactive | inactive | inactive | inactive | inactive | inactive | inactive | – | – | – |
| O=C(/C=C/c1ccc(O)cc1)OC[C@H]1O[C@@H](Oc2c(-c3ccc(O)cc3)oc3cc(O)cc(O)c3c2=O)[C@H](O)[C@@H](O)[C@@H]1O | inactive | inactive | inactive | inactive | inactive | inactive | inactive | – | – | – |
| O=C1c2c(O)cc(O)cc2O[C@H](c2ccc(O)c(O)c2)[C@H]1O | inactive | inactive | inactive | inactive | inactive | inactive | inactive | – | – | – |
| C[C@@H]1O[C@@H](OC[C@H]2O[C@@H](Oc3cc4c(O)cc(O)cc4[o+]c3-c3ccc(O)c(O)c3)[C@H](O)[C@@H](O)[C@@H]2O)[C@H](O)[C@H](O)[C@H]1O | inactive | inactive | inactive | inactive | – | inactive | inactive | – | Active | – |
| O=C(O)[C@H]1O[C@@H](Oc2cc(O)c3c(=O)cc(-c4ccc(O)cc4)oc3c2)[C@H](O)[C@@H](O)[C@@H]1O | inactive | inactive | inactive | inactive | inactive | inactive | inactive | – | – | – |
| NC(CCCC(OC(=O)/C=C/c1ccc(O)cc1)C(=O)O)C(=O)O (stereo unspecified) | inactive | inactive | inactive | inactive | – | inactive | inactive | – | – | Active |
